In this assay the target is Glutathione S-transferase omega-1 (Homo sapiens) (UniProt P78417). The assay is described as follows: in situ GSTO1 inhibition versus click-labeling – cell-based, MDA-MB-435, competitive ABPP, click chemistry, fluorescence, mechanism study for GSTO1 inhibitor project, late-stage follow-up (AID 463093). The settings on record: MDA-MB-435 in situ competitive ABPP, gel fluorescence; for fold labeling / inhibition: stronger effect = higher value; for inhibition: in situ competitive ABPP. The gist of the method:
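Assay system: MDA-MB-435 cells, in situ treatment. Schedule: cells 1 h 37 °C, click 1 h 25 °C. Measured by: SDS-PAGE in-gel fluorescence.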

Activity calls are given as the source filed them.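 The calls were made as follows: active = compound blocking at least 90% of GSTO1 probe labeling in gels, or giving a GSTO1 band over fivefold background; inactive = the rest.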

The values that follow come from PubChem BioAssay AID463093 (The Scripps Research Institute Molecular Screening Center, 2010).

Chain of Glutathione S-transferase omega-1 (Homo sapiens) (P78417 whole entry, looked up): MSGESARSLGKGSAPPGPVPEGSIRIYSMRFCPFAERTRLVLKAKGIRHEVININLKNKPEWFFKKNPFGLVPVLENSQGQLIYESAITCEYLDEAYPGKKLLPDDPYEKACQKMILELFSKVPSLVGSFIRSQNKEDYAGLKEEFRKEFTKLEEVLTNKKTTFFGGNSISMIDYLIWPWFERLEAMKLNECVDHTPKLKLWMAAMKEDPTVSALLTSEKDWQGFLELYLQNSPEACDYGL

One may read the inhibition as the percentage by which the read-out fell short of the control. As to `C#CCN(CCCN(C(=O)CCl)c1ccc([N+](=O)[O-])cc1)C(=O)C(F)(F)F`, for the setting “direct ABPP, click chemistry”, the result was active. The fold labeling reads like this: (direct ABPP, click chemistry, click labeling 0.25 uM, at 0.25 µM) greater than 5; (direct ABPP, click chemistry, click labeling 0.5 uM, at 0.5 µM) greater than 5; (direct ABPP, click chemistry, click labeling fold over background 1 uM, at 1 µM) greater than 5. Further, the inhibition runs as follows: (at 1 µM) 100%; (inhibition, at 0.25 µM) 99%; (inhibition, at 0.5 µM) 100%.
